# Assay outcomes deposited in PubChem by The Scripps Research Institute Molecular Screening Center.
# STAT3 inh-1 = STAT3 signaling inhibition. U3A cells, IL-6 STAT3-luciferase reporter, luminescence; host cell line lacks STAT1. inhibition, % at 5.5 µM. 0.89% of 190,000 active. AID 862;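 active means inhibition above the mean inhibition across all screened compounds plus 3 SD, cut at about 44% in these data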;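 further: 0% = DMSO only wells and 100% = 100 µM nifuroxazide control wells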
# STAT1 inh = STAT1 signaling inhibition | NIH 3T3 STAT1-luciferase reporter, IFN-gamma, luminescence | inhibition, % at 5.5 µM | 0.35% of 200,000 active;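 active means inhibition above a set limit, the mean inhibition across all tested compounds plus 3 SD, cut at about 34% in these data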;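 further: 0% = IFN-gamma with DMSO and 100% = IFN-gamma with 300 µM nifuroxazide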
# STAT1 activator = activators of IFN-gamma induced STAT1 signaling. activation (% of control), % at 5.5 µM. 2.6% of 200,000 active. NIH 3T3 STAT1-luciferase reporter, luminescence; 100% = IFN-gamma alone, no compound;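 active means activation above the screen-wide mean activation plus 3 SD, cut at about 130% in these data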;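 further: raw ratio to IFN-gamma control signal so 100% means no change and 0% no light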
# STAT3 act = activators of IL-6 induced STAT3 signaling; 0.91% of 190,000 active; U3A cells, IL-6 STAT3-luciferase reporter, luminescence; 100% = signal with IL-6 EC80 alone; activation (% of control), % at 5.6 µM; AID 871;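 active means activation above the screen-wide mean of compound activation plus 3 SD, cut at about 130% in these data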;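 further: 0% = background luminescence of wells with medium and substrate only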
#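 Test system: STAT3-luciferase reporter U3A cells; Detection: reporter luminescence signal; Times: 1 h compound pre-exposure, 6 h IL-6 stimulation, 37 °C; Benchmarks: IL-6-only high control; Also added: IL-6 stimulus at 33 ng/mL final.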
# STAT3 inh-2 = STAT3 inhibition, confirmation assay; AID 1265; 45% of 1,200 active; inhibition, % at 5.7 µM; shares compounds with STAT3 inh-1; U3A cells, IL-6 STAT3 luciferase reporter, luminescence; cell line lacks STAT1;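 active means inhibition above the hit cutoff computed for the primary STAT3 screen, cut at about 44% in these data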;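 further: 0% = IL-6 plus DMSO and 100% = IL-6 plus nifuroxazide control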
# NFkB inh 2 = counter-screen for STAT3 inhibitors: NF-kappaB inhibition | shares compounds with STAT3 inh-1 | 36% of 1,200 active | HEK293T NF-kB luciferase reporter, TNF-alpha induced | inhibition, % at 5.7 µM;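 active means inhibition above the mean of solvent-only control wells plus 3 SD, cutoff set per campaign, cut at about 13% in these data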;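 further: 0% = TNF-alpha with DMSO and 100% = TNF-alpha with MG high control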
# STAT1 inh 2 = inhibits STAT1, counter-screen to STAT3 inhibitors. shares compounds with STAT3 inh-1. NIH 3T3 STAT1-luciferase reporter, IFN-gamma induced, luminescence. inhibition, % at 5.7 µM. 27% of 1,200 active;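 active means inhibition above the mean plus 3 SD of solvent-only control wells, limit set per screening run, cut at about 16% in these data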;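 further: 0% = DMSO with IFN-gamma and 100% = nifuroxazide control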
# * hit, by the source's call; · = no result shown. Sampled rows, rich in hits. Any-hit rate of the full collection: about 4.3%.
SMILES,STAT3 inh-1,STAT1 inh,STAT1 activator,STAT3 act,STAT3 inh-2,NFkB inh 2,STAT1 inh 2
CSc1ccccc1C(=O)NCCOc1cccc(C)c1,3,-8,104,102,·,·,·
CCC(Sc1nc2ccccc2s1)C(=O)Nc1cc(C)on1 (stereo unspecified),-7,0,100,107,·,·,·
Cc1cc(NC(=O)C2CCCO2)ccc1Br (stereo unspecified),21,-6,103,86,·,·,·
CC(=O)c1sc(NC(=O)C2COc3ccccc3O2)nc1C (stereo unspecified),74*,20,82,43,34,-2,-43
O=C(c1ccccc1)c1cnc(-c2ccccc2)s1,52*,-33,130*,59,17,-30,-77
COc1ccc(NC(=O)c2ccccn2)cc1OC,-2,-27,124,104,·,·,·
CC(C)CN(/C=N/c1sc2c(c1C#N)CCCCC2)CC(C)C,-6,1,102,105,·,·,·
Cc1cccc(-c2cc3c(N=O)c4ccccc4c-3n[nH]2)c1,50*,-6,106,62,-6,-19,-26
CCOC(=O)N1CCN(C(=O)CCCOc2ccccc2)CC1,-17,-26,125,116,·,·,·
CCOc1ccc(-c2nc(-c3ccccc3C)no2)cc1,46*,-24,122,65,14,-20,-119
CC(=O)c1cn(CC(=O)Nc2cccc(C)c2C)c2ccccc12,49*,29,72,60,44*,15*,23*
COc1ccc(C(=O)CSc2nnc(Cn3cnc4ccccc43)o2)cc1,73*,10,91,42,49*,14*,2
O=C(NC1CCCCCCC1)c1cc(COc2ccc3ncccc3c2)on1,79*,30,72,37,75*,27*,17*
CC1CCCN(C(=O)c2ccc(S(=O)(=O)N3CCC(c4nc5ccccc5s4)CC3)cc2)C1 (stereo unspecified),53*,-4,106,57,50*,14*,18*
Cc1cc(C(=O)CSc2nc(N)cc(=O)[nH]2)c(C)n1CCc1ccc(F)cc1,46*,19,83,63,41,6,13
Cc1ccc(NC(=O)c2ccc3c(c2)OCCO3)cc1,77*,7,94,35,42,2,-84
NC(=S)n1[nH]c(-c2ccc([N+](=O)[O-])cc2)c(N=Nc2ccc(Cl)cc2)c1=O,61*,27,73,51,54*,14*,37*
Cc1ccccc1NC(=S)NNC(=O)c1csc2c1CCC(C)C2 (stereo unspecified),30,8,93,78,·,·,·
CCN(CC)c1ccc2cc(-c3nc4ccccc4[nH]3)c(=O)oc2c1,99*,25,78,21,76*,50*,17*
CS(=O)(=O)N1CCC(Oc2ccccc2C(=O)NCCCc2cccnc2)CC1,0,11,90,100,·,·,·
CCOC(=O)c1sc(NC(=O)c2cc3ccccc3o2)nc1C,47*,-48,142*,64,2,-38,-65
CCCCOc1ccc(-c2nnc(-c3ccncc3)o2)cc1,5,-11,112,99,·,·,·
CN(C)/C=C/C(=O)c1cnc(-c2ccc(Cl)cc2)s1,43*,-36,133*,68,13,-33,-66
Cc1ccc(-c2nc(NC(=O)c3nn(C)cc3[N+](=O)[O-])sc2C)cc1,54*,36*,67,57,24,15*,4
O=C(NCCC1=CCCCC1)c1ccc(Cl)cc1,47*,0,99,64,4,-28,-113
SMILES,STAT3 inh-1,STAT1 inh,STAT1 activator,STAT3 act,STAT3 inh-2,NFkB inh 2,STAT1 inh 2
Cc1nn(C)c(C)c1CN(C)S(=O)(=O)c1ccc2ccccc2c1,78*,33,69,36,80*,30*,24*
O=C(CSc1ccc2nnc(CCNS(=O)(=O)c3ccccc3)n2n1)Nc1nc2ccccc2s1,-15,9,92,110,·,·,·
CCN1/C(=C/c2sc(-c3ccccc3C)c[n+]2C)Sc2ccccc21,91*,30,71,21,94*,54*,32*
Cc1cc(NC(=O)c2ccc(N3CCCC3)c([N+](=O)[O-])c2)no1,15,-6,105,91,·,·,·
Cc1cc(OCC(=O)OCC(=O)Nc2cc(C(F)(F)F)ccc2N2CCOCC2)ccc1Cl,6,16,85,96,·,·,·
c1ccc(-c2nnsc2Sc2ccccn2)cc1,1,-25,120,101,·,·,·
CCCCOC(=O)c1ccc(NC(=O)c2ccoc2C)cc1,6,-30,127,98,·,·,·
Cc1ccsc1C(=O)Nc1ccc2c(c1)OCCO2,55*,-28,125,54,14,-17,-77
N#Cc1cnc(SCCc2ccccc2)nc1N,13,-26,124,92,·,·,·
O=C(c1ccccc1)c1cnc(-c2ccc(Cl)cc2)s1,48*,-18,116,64,21,-15,-70
OCCn1c(-c2ccc(F)cc2)csc1=Nc1ccccc1,4,-8,108,96,·,·,·
CCC(C)NC(=S)Nc1ccc(C(=O)OC)cc1 (stereo unspecified),55*,13,88,56,53*,11,6
Cc1cc(C)n(C(=O)CNC(=O)COc2ccccc2)n1,-2,10,91,104,·,·,·
COc1ccc(NC(=O)NNC(=O)c2ccccc2-n2cccc2)cc1OC,6,2,97,100,·,·,·
CCc1nnc2sc(-c3ccc(NC(=O)c4ccc5c(c4)OCCO5)cc3)nn12,55*,17,84,56,51*,13*,32*
FC(F)(F)c1cnc(NNC(=S)Nc2ccc(Cl)cc2)c(Cl)c1,17,6,95,88,·,·,·
O=C(Nc1nc2c(F)cc(F)cc2s1)c1ccccn1,66*,19,82,48,34,-20,-131
CC1COC(=O)C(NNc2ccc(Cl)c(Cl)c2)=N1 (stereo unspecified),-6,4,94,106,·,·,·
CCOc1cc(S(=O)(=O)NCc2ccncc2)ccc1Cl,84*,34,69,28,85*,34*,27*
CC(C)COc1ccc(C(=O)Nc2scc(-c3ccc(Cl)cc3Cl)c2C(N)=O)cc1,49*,-1,101,67,36,11,1
COC(=O)Cc1[nH]n(-c2nc3ccccc3s2)c(=O)c1C(C)=Nc1ccc(C)cc1,100*,21,80,16,68*,64*,-10
COc1ccccc1N1CCN(C(=O)COc2ccc(S(=O)(=O)NC(C)(C)C)cc2)CC1,25,10,89,82,·,·,·
